Reference: ChEMBL document CHEMBL1128270 (J Med Chem, 1995)

Columns and labels:
D(2) dopamine receptor = D(2) dopamine receptor (Rattus norvegicus, UniProt P61169); experiment: The compound was evaluated for the binding affinity towards Dopamine receptor D2 binding site using [3H]spiroperidol.
Method in brief: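 IC50 came from 7–9 drug concentrations in triplicate, over 2–4 independent experiments, analysed with EBDA. Specific binding exceeded 75% of total.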

[1] = Selectivity as the ratio of IC50 value against alpha-1 receptor to that of 5-hydroxytryptamine 1A receptor
Method in brief: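 Ratio of the α1 IC50 to the 5-HT1A IC50 ([3H]-8-OH-DPAT, rat cortex). For α1, male Sprague-Dawley rat cortex membranes were prepared in 50 mM Tris-HCl pH 7.7 with 10 μM pargyline and 0.1% ascorbate.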

[2] = molecular target: T1, Adrenergic receptor alpha-1 (Rattus norvegicus, UniProt P15823+P23944+P43140); experiment: In vitro binding affinity measured on alpha-1 adrenergic receptor using [3H]prazosin as radioligand.; format: protein assay
T1 sequence (P15823 whole entry): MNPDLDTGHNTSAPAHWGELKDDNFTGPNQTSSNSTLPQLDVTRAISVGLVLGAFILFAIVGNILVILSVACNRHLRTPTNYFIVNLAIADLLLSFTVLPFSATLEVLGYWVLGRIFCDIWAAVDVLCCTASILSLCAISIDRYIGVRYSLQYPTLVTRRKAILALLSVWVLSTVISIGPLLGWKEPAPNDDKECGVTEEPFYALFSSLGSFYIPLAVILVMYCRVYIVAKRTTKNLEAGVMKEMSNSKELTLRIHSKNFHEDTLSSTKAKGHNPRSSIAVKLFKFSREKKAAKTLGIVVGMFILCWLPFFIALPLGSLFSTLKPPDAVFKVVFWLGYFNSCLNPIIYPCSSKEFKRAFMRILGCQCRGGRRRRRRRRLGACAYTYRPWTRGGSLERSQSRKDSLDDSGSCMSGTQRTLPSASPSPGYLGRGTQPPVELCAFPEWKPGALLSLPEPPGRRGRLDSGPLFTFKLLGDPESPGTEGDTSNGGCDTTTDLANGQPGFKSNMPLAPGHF
T1 sequence (P23944 whole entry): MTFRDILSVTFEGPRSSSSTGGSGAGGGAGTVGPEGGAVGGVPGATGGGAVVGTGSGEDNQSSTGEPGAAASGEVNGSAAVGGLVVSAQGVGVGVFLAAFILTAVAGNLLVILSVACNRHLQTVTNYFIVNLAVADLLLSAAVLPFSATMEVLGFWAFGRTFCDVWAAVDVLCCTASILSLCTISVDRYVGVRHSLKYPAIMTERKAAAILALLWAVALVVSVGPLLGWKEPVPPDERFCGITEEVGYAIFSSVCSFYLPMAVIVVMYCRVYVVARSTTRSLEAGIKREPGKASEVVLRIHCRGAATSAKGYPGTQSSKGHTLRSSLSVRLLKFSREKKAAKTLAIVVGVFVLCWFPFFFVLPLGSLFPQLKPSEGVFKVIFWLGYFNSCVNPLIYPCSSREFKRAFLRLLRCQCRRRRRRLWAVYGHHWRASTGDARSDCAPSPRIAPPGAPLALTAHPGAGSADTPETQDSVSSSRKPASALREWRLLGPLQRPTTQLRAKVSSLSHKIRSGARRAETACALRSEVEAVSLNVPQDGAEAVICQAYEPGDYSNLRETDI
T1 sequence (P43140 whole entry): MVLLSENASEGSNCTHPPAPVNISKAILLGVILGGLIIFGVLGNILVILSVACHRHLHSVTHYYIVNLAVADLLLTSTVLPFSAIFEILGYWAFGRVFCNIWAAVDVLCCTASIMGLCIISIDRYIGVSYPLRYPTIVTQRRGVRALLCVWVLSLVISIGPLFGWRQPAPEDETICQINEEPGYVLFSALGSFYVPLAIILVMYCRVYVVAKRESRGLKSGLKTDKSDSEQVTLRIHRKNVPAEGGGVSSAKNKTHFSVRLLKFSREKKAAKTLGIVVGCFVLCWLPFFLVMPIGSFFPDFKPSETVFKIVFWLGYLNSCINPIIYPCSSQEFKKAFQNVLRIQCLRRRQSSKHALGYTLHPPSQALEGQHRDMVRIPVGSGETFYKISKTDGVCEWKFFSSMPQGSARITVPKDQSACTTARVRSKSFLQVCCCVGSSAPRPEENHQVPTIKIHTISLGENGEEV

[3] = tested on: Dopamine D2 receptor and serotonin 1a receptor (Rattus norvegicus); experiment: Selectivity as the ratio of IC50 value against D-2 receptor to that of 5-hydroxytryptamine 1A receptor
[4] = molecular target: T2, 5-hydroxytryptamine receptor 1A (Rattus norvegicus, UniProt P19327); experiment: In vitro binding affinity measured on serotonin 5-hydroxytryptamine 1A receptor using [3H]8-OH-DPAT as radioligand.
T2 sequence (P19327 whole entry): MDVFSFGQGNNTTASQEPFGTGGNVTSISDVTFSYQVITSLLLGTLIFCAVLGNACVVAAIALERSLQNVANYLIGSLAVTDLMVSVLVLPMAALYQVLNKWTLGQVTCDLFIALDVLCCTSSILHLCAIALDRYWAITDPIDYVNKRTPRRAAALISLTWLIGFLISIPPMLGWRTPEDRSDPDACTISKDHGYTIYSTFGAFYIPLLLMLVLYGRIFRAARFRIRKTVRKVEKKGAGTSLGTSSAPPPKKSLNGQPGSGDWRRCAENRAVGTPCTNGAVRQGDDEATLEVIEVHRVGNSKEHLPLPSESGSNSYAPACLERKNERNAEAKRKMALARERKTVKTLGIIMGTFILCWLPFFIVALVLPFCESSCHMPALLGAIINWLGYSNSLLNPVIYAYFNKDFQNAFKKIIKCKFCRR

Chain of D(2) dopamine receptor (P61169 whole entry): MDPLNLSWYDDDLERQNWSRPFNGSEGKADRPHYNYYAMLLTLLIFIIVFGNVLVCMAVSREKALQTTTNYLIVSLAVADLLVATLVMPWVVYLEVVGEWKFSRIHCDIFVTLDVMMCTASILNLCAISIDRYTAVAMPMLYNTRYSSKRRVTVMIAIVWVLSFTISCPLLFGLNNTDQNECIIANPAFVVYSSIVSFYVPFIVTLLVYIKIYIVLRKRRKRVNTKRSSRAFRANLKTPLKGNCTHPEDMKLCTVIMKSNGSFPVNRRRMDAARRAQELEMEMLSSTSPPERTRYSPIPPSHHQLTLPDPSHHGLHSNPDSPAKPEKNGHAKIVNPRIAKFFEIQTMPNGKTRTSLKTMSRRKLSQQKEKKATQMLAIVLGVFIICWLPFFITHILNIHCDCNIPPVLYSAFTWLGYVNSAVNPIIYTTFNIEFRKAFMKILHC

Q: Which IC50 (D(2) dopamine receptor) does the source give for `COc1ccc2c(c1)C(NCCN1CCN(c3ccccc3OC)CC1)CCC2` (stereo not given) here?
A: 1200 nM

Q: What about the Selectivity [1] of the same molecule?
A: 49

Q: And the IC50 [2]?
A: 1960 nM

Q: What about the Selectivity [3] of the same molecule?
A: 30

Q: What about the IC50 [4] of the same molecule?
A: 40.3 nM
